Assay results of several laboratories.
ABL1 E255K: Tyrosine-protein kinase ABL1 (ABL1, Homo sapiens, UniProt P00519, E255K)

COc1ccc2c(c1)O[C@H](c1ccc(OC)c(OC)c1)C[C@@H]2NC(=O)C1(c2ccc3c(c2)OC(F)(F)O3)CC1
remaining binding (Tyrosine-protein kinase ABL1, phosphorylated (ABL1, Homo sapiens, UniProt P00519, M351T); cell-free assay; competition with immobilised ligand; 1 µM): 88%

N[C@H]1CCN(c2nccc(-c3cnn4ncccc34)n2)C1
remaining binding (ABL1 E255K; binding; 1 µM): 98%

Cc1noc([C@H]2C[C@@H](c3ccc(C(F)(F)F)cc3)CN(C(=O)N3CCS(=O)(=O)C3)C2)n1
remaining binding (Tyrosine-protein kinase ABL1, phosphorylated (ABL1, Homo sapiens, UniProt P00519, E255K); binding; competition with immobilised ligand; 1 µM): 100%

COc1cc(-c2cc(-c3ccc(N4CCNCC4)cc3)cnc2N)cc(OC)c1OC
inhibition (ABL1 E255K; enzyme activity; inhibitor; 1 µM): 94%

CO[C@@H](C)c1c(Nc2ccc([C@H](N(C)C(=O)C3CCS(=O)(=O)CC3)C(F)(F)F)cc2)cnc2cc(Cl)nn12
remaining binding (Tyrosine-protein kinase ABL1, phosphorylated (ABL1, Homo sapiens, UniProt P00519, H396P); cell-free assay; competition with immobilised ligand; 1 µM): 100%

CCCOc1ccc(OC)c(F)c1C(=O)c1ccc(C(=O)N[C@@H]2CNC[C@H]2NC(=O)c2ccc3[nH]ncc3c2)cc1
remaining activity (Tyrosine-protein kinase ABL1 (ABL1, Homo sapiens, UniProt P00519, T315I); enzyme activity; inhibitor; 10 µM): 85%

Cc1cc(NC(=O)c2cccc3cc(-c4cccc5[nH]nc(N)c45)ccc23)ccc1F
activity vs control (Tyrosine-protein kinase ABL1 (ABL1, Homo sapiens, UniProt P00519, Q252H); enzyme activity; inhibitor; 0.1 µM): 88%

Nc1ncnc2occ(-c3ccc(NC(=O)Nc4cc(C(F)(F)F)ccc4F)cc3)c12
remaining signal (Tyrosine-protein kinase ABL1, non-phosphorylated (ABL1, Homo sapiens, UniProt P00519, F317I); cell-free assay; inhibitor; 20 µM): 0.45%

Cc1cnc(NC2CCOCC2)nc1-n1cnc(C(=O)NC(CN)c2cc(F)cc(Cl)c2)c1 (stereo not drawn)
remaining activity (Tyrosine-protein kinase ABL1 (ABL1, Homo sapiens, UniProt P00519, M351T); enzyme activity; inhibitor; radiometric; 1 µM): 95%
